Test results: publication PMC8131326 (The Journal of Biological Chemistry, 2021)

Assays:
human Kv1.1 = assay: Whole-cell patch clamp, HEK 293T cells expressing Kv1.1; assay type: cell-based; conditions: 0.2 mM TEA; n = 5
Summary of the method: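 HEK 293T cells carrying plasmids for human Kv1.1 plus EGFP. Whole-cell patch clamp at room temperature after holding at −70 mV for 4 min, filtered at 2 kHz and digitized at 20 kHz. Currents elicited by a +10 mV depolarization were compared before and after application of the test agent.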

[1] = tested on: NO production in Raw 264.7 cells; assay: LPS-induced NO production and iNOS mRNA in Raw 264.7 cells; assay type: cell-based, murine; conditions: 100 ng/ml LPS
Summary of the method: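 Nitrite: 5 × 10^4 Raw 264.7 cells/well grown overnight, then given test compound (0.1–10 μM) plus 100 ng/ml LPS (E. coli O55:B5) for 24 h; supernatant assayed by Griess reagent at 540 nm. MgTx 100 nM served as positive control; cells without compound and/or LPS as negative controls; repeated four times. iNOS mRNA: 3 μM compound plus LPS for 8 h, SYBR qRT-PCR normalized to GAPDH (2−ΔΔCT), fold change versus untreated, in triplicate.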

[2] = tested on: carrageenan-induced paw edema in mice; assay: Carrageenan-induced paw edema assay; assay type: in vivo, Kunming mice; conditions: FS48 1.5 mg/kg
Summary of the method: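 Male and female Kunming mice, randomized into four groups of six. Test compound (1.5 mg/kg), saline or aspirin (5 mg/kg) given i.p. 1 h before intraplantar 1% carrageenan in saline (50 μl) into the right hind paw. Paw volume to the ankle measured by plethysmometer before injection and at 2–24 h; swelling taken as Δvolume. In a second set, paws were excised at 4 h for histology, cytokine and MPO assays. Mean ± SEM, n = 6.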

[3] = tested on: Kv1.3 expression in Raw 264.7 cells; assay: Kv1.3 channel mRNA and protein expression in LPS-activated Raw 264.7 cells; assay type: cell-based, murine; conditions: 3 μM FS48, 100 nM MgTx, 100 ng/ml LPS
Summary of the method: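 Raw 264.7 cells activated with 100 ng/ml LPS and exposed to test compound (3 μM) or MgTx (100 nM) for 24 h. Kv1.3 mRNA: Trizol RNA extraction, SYBR qRT-PCR (95 °C 5 min; 40 cycles of 95 °C 15 s / 60 °C 45 s), normalized to GAPDH by 2−ΔΔCT, in triplicate. Kv1.3 protein: western blot with primary antibody 1:2000 overnight at 4 °C, HRP chemiluminescence, densitometry against GAPDH, in triplicate.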

[4] = tested on: Kv current of LPS-activated Raw 264.7 cells; assay: Kv currents of LPS-activated Raw 264.7 macrophages; assay type: cell-based, murine
Summary of the method: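 Raw 264.7 cells in DMEM/10% FBS at 37 °C, 5% CO2, LPS-activated. Whole-cell patch clamp at room temperature, held at −70 mV for 4 min to equilibrate, filtered at 2 kHz and digitized at 20 kHz, 80% series-resistance compensation. Currents compared before and after test compound or 100 nM MgTx, with amplitude taken at +40 mV. I–V curves used 150-ms steps from −50 to +40 mV, 10 mV increments, 2 s intervals. Mean ± SEM, at least four experiments.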

## CC[N+](CC)(CC)CC [TEA, tetraethylammonium]
Human Kv1.1
  reduction of Kv1.1 current by TEA: 31.81 ± 1.98%

## MgTx: a highly specific Kv1.3 blocker, positive control (UniProtKB P40755) (TIINVKCTSPKQCLPPCKAQFGQSAGAKCMNGKCKCYPH; UniProt P40755 1-39, looked up)
[1]; 10 μM FS48, 100 nM MgTx, 24 h, Griess reagent
  inhibition of LPS-induced nitrite production: about 37.65%
[1]; exposure for 8 h, 3 μM FS48, qRT-PCR
  LPS-induced increase of mRNA level of iNOS: evidently inhibited
[2]; MgTx 0.4179 mg/kg, intraperitoneally 1 h before carrageenan
  effect on the second phase of carrageenan-induced paw edema: remarkable anti-inflammatory effects
[3]; real-time PCR
  Kv1.3 mRNA expression induced by LPS: greatly reduced
[3]; 24 h, western blot normalized to GAPDH
  decrease of Kv1.3 protein expression induced by LPS: 76.15 ± 13.81%
[4]; 1 μM FS48 or 100 nM MgTx, LPS-activated Raw 264.7 cells, n = 4
  Kv currents at all test voltages (−50 to +40 mV): reduced markedly
[4]; at +40 mV, 100 nM MgTx, 10 μM FS48
  reduction of amplitude of Kv current of LPS-activated macrophages: 59.45 ± 2.79%

## CC(=O)Oc1ccccc1C(=O)O [aspirin]
[2]; aspirin 5 mg/kg i.p., 4 h after carrageenan
  carrageenan-induced secretion of IL-1β, IL-6, and TNF-α in paw tissues: diminished
[2]; aspirin 5 mg/kg i.p., 4 h after carrageenan, HE stain
  leukocyte infiltration in paw (histological analysis): obviously reduced
[2]; aspirin 5 mg/kg, intraperitoneally 1 h before carrageenan (1%, 50 μl), 4 h, n = 6
  suppression of hind paw edema at 4 h versus model group: approximately 44.79%
